MPTP inh = blocks calcium-induced mitochondrial swelling; isolated mouse mitochondria, Ca2+ swelling absorbance, 30 min; inhibition, % at 10 µM; 360,000 compounds, 1.4% hits;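 active means inhibition of 50% or more, scaled per plate between neutral and stimulator controls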;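 further: 0% = DMSO wells given calcium and 100% = 1 mM EGTA wells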
ATG4B inhibitor = blocks human ATG4B protease cleavage of LC3 substrate. Q9Y4P1. ATG4B cleavage of LC3-PLA2, NBD-HPC fluorescence, 1 h. inhibition, % at 8.33 µM. 340,000 compounds, 0.51% hits. AID 504462; in the data active means inhibition above about 40%
Target sequence (Q9Y4P1 whole entry, looked up): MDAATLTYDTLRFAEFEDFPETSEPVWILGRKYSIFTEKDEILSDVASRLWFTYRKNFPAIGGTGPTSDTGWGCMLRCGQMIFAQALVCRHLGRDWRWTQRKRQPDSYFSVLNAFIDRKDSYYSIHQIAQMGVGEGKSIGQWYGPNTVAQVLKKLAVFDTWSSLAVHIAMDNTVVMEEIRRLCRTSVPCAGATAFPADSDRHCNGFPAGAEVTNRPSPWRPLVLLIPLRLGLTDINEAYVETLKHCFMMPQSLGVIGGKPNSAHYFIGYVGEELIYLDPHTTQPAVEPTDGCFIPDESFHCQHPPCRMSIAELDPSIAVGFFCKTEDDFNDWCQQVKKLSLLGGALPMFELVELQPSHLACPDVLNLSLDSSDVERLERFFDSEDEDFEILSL
SMARCA2 activ = increases SMARCA2 function in MMTV reporter cells | 370,000 compounds, 1% hits | MG213 cells, MMTV-luciferase reporter, dexamethasone, overnight | activation, % at 9.1 µM | AID 652017; in the data active means activation above about 7.8%;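 further: 0% = vehicle wells and 100% = reference activator wells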
MC4R ag barr = agonists of human melanocortin 4 receptor (MC4R) beta-arrestin; P32245; U2OS MC4R beta-arrestin complementation, luminescence; percent of melanotan II response, DMSO zero; activation, % at 8.9 µM; 360,000 compounds, 0.98% hits; AID 540308;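 active means activation above a per-plate cutoff, the mean activation of sample wells on that plate plus 3 SD, cut at about 8% in these data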
MC4R antag cAMP = antagonists of human melanocortin 4 receptor (MC4R). MC4R-expressing cells, MTII-stimulated cAMP, LANCE TR-FRET. AID 540295. P32245. inhibition, % at 6.5 µM. 360,000 compounds, 0.48% hits;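 active means inhibition above its plate's cutoff, the mean of tested wells on that plate plus 3 SD, cut at about 29% in these data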;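 further: 0% = Melanotan II alone and 100% = Melanotan II plus saturating MCL0020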
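Test system: U2OS cells stably expressing human melanocortin 4 receptor (MC4R); also added: Melanotan II challenge; compound: 6.5 µM single dose; timing: 30-min compound preincubation, 1-h Melanotan II challenge, 1-h detection, room temperature; signal: Eu-cAMP/anti-cAMP TR-FRET, emission 671 nm; repeats: one well per compound, no replicates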
Rh123 counter = Rhodamine 123 counter-screen of mitochondrial pore hits; shares compounds with MPTP inh; isolated mitochondria, membrane potential, Rhodamine 123 fluorescence; inhibition, % at 10 µM; 5,000 compounds, 78% hits; AID 624504; in the data active means inhibition above about 22%;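 further: 0% = DMSO vehicle and 100% = positive control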
The depositor's hits bear a star. The list is not random: actives were taken first. Their share in the collection is about 4.1%.

`Cc1cc(N2CCCCC2)nc(NCc2ccccc2)n1` gave MPTP inh 55*, ATG4B inhibitor 6, SMARCA2 activ -4, MC4R ag barr -1, MC4R antag cAMP 3 and Rh123 counter 88*.
Screening CC(C)(C)OC(=O)NCc1cc2c(cc1/C=C/S(=O)(=O)NCc1ccc(F)cc1)OCO2 returned SMARCA2 activ -3.
O=C(/C=C/c1ccc(Cl)cc1Cl)NCCSc1ccccc1 was read as MPTP inh 96*, ATG4B inhibitor 40, SMARCA2 activ -5, MC4R ag barr -2, MC4R antag cAMP 7 and Rh123 counter 92*.
For O=C(NC1CCCCCCC1)c1cc(COc2ccc3ncccc3c2)on1 the results were MPTP inh 102*, ATG4B inhibitor 18, SMARCA2 activ -8, MC4R ag barr 0, MC4R antag cAMP 15 and Rh123 counter 99*.
For COC(=O)[C@]12C[C@H](CC(=O)NCc3ccc(OC)c(OC)c3)C(=O)N(Cc3ccc(Cl)cc3Cl)C1=C[C@H](COCc1ccccc1)O[C@@H]2C the results were SMARCA2 activ -2.
`CCOCCCn1c(=NC(C)=O)c(C#N)cc2c(=O)n3ccccc3nc21` gave MPTP inh 0, ATG4B inhibitor 5, SMARCA2 activ -4, MC4R ag barr 1 and MC4R antag cAMP 4.
For CC1(C(=O)Nc2ccc3c(c2)OCO3)CCN1C(=O)Cc1ccc(-c2ccccc2)cc1 (stereo unspecified) the results were MPTP inh 74*, SMARCA2 activ -8, MC4R ag barr 0, MC4R antag cAMP 6 and Rh123 counter 96*.
Screening S=C(Nc1ccc(Oc2ccccc2)cc1)N1CCN(c2ccccn2)CC1 returned MPTP inh 80*, ATG4B inhibitor -3, SMARCA2 activ -1, MC4R ag barr 3, MC4R antag cAMP 1 and Rh123 counter 79*.
N=c1oc2ccccc2cc1C(=O)Nc1ccccc1 was read as MPTP inh 2, ATG4B inhibitor 3, SMARCA2 activ 6, MC4R ag barr 1 and MC4R antag cAMP 6.
For O=C(O)CNC(=O)c1ccccc1NC(=O)c1ccco1 the results were MPTP inh -1, ATG4B inhibitor 8, SMARCA2 activ -6, MC4R ag barr 0 and MC4R antag cAMP 14.
For CCCCOc1ncnc2c1[nH]c1ccc(C)cc12 the results were MPTP inh 83*, ATG4B inhibitor -5, SMARCA2 activ -4, MC4R ag barr 3, MC4R antag cAMP 4 and Rh123 counter 56*.
For O=C(N/N=C/c1cc([N+](=O)[O-])ccc1Cl)c1cc(-c2ccccc2)nc2ccccc12 the results were MPTP inh 40, ATG4B inhibitor 6, SMARCA2 activ 4, MC4R ag barr 0 and MC4R antag cAMP 11.
Screening CC(=NNC(=S)Nc1ccc(C)cc1)c1ccccn1 returned MPTP inh 10, ATG4B inhibitor 0, SMARCA2 activ -6, MC4R ag barr -4 and MC4R antag cAMP 8.
For COC(=O)[C@]12C[C@H](CC(=O)NCCc3ccccc3OC)C(=O)N(Cc3ccc(Cl)cc3Cl)C1=C[C@H](COCc1ccccc1)O[C@@H]2C the results were SMARCA2 activ -6.
Screening CCCN(CCC)CCN1CCN(C(=O)[C@H](CCc2ccccc2)NC(=O)[C@H]2O[C@@H](n3cnc4c(N)ncnc43)[C@H](O)[C@@H]2O)CC1 returned SMARCA2 activ -4.
Screening CCCCc1c(-c2ccccc2OC)ncn1Cc1ccc(-c2ccccc2)cc1 returned MPTP inh 78*, SMARCA2 activ -8 and Rh123 counter 116*.
`Cc1ccc(-c2nc(CSc3nc4ccccc4c(=O)n3C)cs2)cc1` gave MPTP inh 100*, ATG4B inhibitor -8, SMARCA2 activ 3, MC4R ag barr -1, MC4R antag cAMP 8 and Rh123 counter 45*.
For N#Cc1c(N)c(C#N)c(-c2ccc(O)cc2)c2c1CCCC2 the results were MPTP inh 2, ATG4B inhibitor -14, SMARCA2 activ 0, MC4R ag barr 1 and MC4R antag cAMP 3.
For CN1\C(=C/C=C/C=C/C=[N+](C)C)C(C)(C)c2ccccc21 the results were MPTP inh 112*, ATG4B inhibitor 11, SMARCA2 activ -5, MC4R ag barr 7, MC4R antag cAMP 3 and Rh123 counter 59*.
Screening O=C(CCN(CCO)Cc1ccccc1)Nc1ccc(Br)cc1 returned MPTP inh 1, ATG4B inhibitor 14, SMARCA2 activ -2, MC4R ag barr -1 and MC4R antag cAMP 4.
